Data taken from ChEMBL document CHEMBL4007441, “Novel Design of Heptad Amphiphiles To Enhance Cell Selectivity, Salt Resistance, Antibiofilm Properties and Their Membrane-Disruptive Mechanism” (J Med Chem, 2017).
Values after ≈ are worked out from the molar mass of the structure shown.

What was measured:
Staphylococcus aureus = experiment: Antibacterial activity against Staphylococcus aureus ATCC 29213 after 18 hrs by broth microdilution method; assay type: functional
Summary of the method: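 Broth microdilution. Exponential-phase bacteria grown in MHB at 37 °C, diluted to about 1 × 10^6 CFU/mL in MHB and mixed 1:1 with two-fold dilutions of peptide. MIC is the lowest concentration with no visible turbidity after 18 h at 37 °C. Controls were uninoculated broth and peptide-free culture. At least three repeats, duplicates each.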

Pseudomonas aeruginosa [1] = experiment: Antibacterial activity against Pseudomonas aeruginosa ATCC 27853 after 18 hrs by broth microdilution method; assay type: functional
Summary of the method: (§1)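 Broth microdilution in Mueller-Hinton broth. Exponential-phase bacteria (37 °C, 220 rpm shaking) were diluted to about 1 × 10^6 CFU/mL and mixed 1:1 with two-fold serial peptide dilutions. MIC is the lowest concentration with no visible turbidity after 18 h at 37 °C. Controls were uninoculated MHB and untreated culture. Run at least three times, two replicates each.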

Pseudomonas aeruginosa [2] = experiment: Antibacterial activity against Pseudomonas aeruginosa CICC 21630 after 18 hrs by broth microdilution method; assay type: functional; summary of the method: as §1
Pseudomonas aeruginosa [3] = experiment: Antibacterial activity against gentamicin-resistant Pseudomonas aeruginosa 11421 after 18 hrs by broth microdilution method; assay type: functional; details: Pseudomonas aeruginosa, 11421, 18 h
Summary of the method: (§2)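 Broth microdilution in Mueller-Hinton broth. Exponential-phase bacteria (37 °C, 220 rpm shaking) were diluted to about 1 × 10^6 CFU/mL and mixed 1:1 with two-fold serial peptide dilutions. Controls were uninoculated MHB and untreated culture. Run at least three times, two replicates each.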

Pseudomonas aeruginosa [4] = experiment: Antibacterial activity against Pseudomonas aeruginosa CICC 10419 after 18 hrs by broth microdilution method; assay type: functional; summary of the method: as §1
Pseudomonas aeruginosa [5] = experiment: Antibacterial activity against Pseudomonas aeruginosa CICC 21625 after 18 hrs by broth microdilution method; assay type: functional; summary of the method: as §1
Pseudomonas aeruginosa [6] = experiment: Antibacterial activity against ciprofloxacin-resistant Pseudomonas aeruginosa 11411 after 18 hrs by broth microdilution method; assay type: functional; summary of the method: as §2
Pseudomonas aeruginosa [7] = experiment: Antibacterial activity against ceftazidime-resistant Pseudomonas aeruginosa 11431 after 18 hrs by broth microdilution method; assay type: functional; summary of the method: as §1
Pseudomonas aeruginosa [8] = experiment: Antibacterial activity against Pseudomonas aeruginosa 21328 clinical isolate after 18 hrs by broth microdilution method; assay type: functional; details: Pseudomonas aeruginosa, 21328, 18 h
Pseudomonas aeruginosa [9] = experiment: Antibacterial activity against Pseudomonas aeruginosa 25349 clinical isolate after 18 hrs by broth microdilution method; assay type: functional
Pseudomonas aeruginosa [10] = experiment: Antibacterial activity against Pseudomonas aeruginosa 26305 clinical isolate after 18 hrs by broth microdilution method; assay type: functional
RAW264.7 = experiment: Cytotoxicity in mouse RAW264.7 cells after 24 hrs by MTT assay; assay type: cell-based; details: raw264.7, 24 h
Pseudomonas aeruginosa [11] = experiment: Antibacterial activity against Pseudomonas aeruginosa ATCC 27853 assessed as induction of outer membrane permeabilization by measuring NPN uptake by spectrofluorophotometric analysis; assay type: functional
Summary of the method: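 Exponential-phase cells were washed in HEPES pH 7.4 with 5 mM glucose and diluted to about 10^5 CFU/mL. NPN was added at 10 µM final, then peptide at varying concentrations. Fluorescence (ex 350/em 420 nm) was followed to plateau. Values are % NPN uptake relative to polymyxin B at 10 mg/L (100%). Three experiments, duplicates.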

Pseudomonas aeruginosa [12] = experiment: Antibacterial activity against Pseudomonas aeruginosa ATCC 27853 assessed as induction of cytoplasmic membrane depolarization after 90 min incubation under dark condition by diSC3-5 dye-based fluorescence analysis; assay type: functional
Summary of the method: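 Exponential-phase cells were washed three times in 5 mM HEPES (pH 7.4). diSC3-5 (0.4 µM final) and KCl (0.1 M final) were added, then the cells were incubated 90 min at 37 °C in the dark. Peptide at a range of concentrations was added and fluorescence followed at ex 622/em 670 nm. Three independent experiments, duplicates each.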

Escherichia coli = experiment: microbe, parasite or virus in culture; details: ATCC 25922, 18 h
Pseudomonas aeruginosa [13] = experiment: Antibacterial activity against Pseudomonas aeruginosa ATCC 27853 assessed as induction of membrane integrity disruption at MIC after 15 mins by PI-staining based flow cytometry (reference value: 4.7%)
Pseudomonas aeruginosa [14] = experiment: Drug uptake in Pseudomonas aeruginosa ATCC 27853 treated with FITC-labeled compound at MIC after 30 mins by confocal fluorescence microscopy; assay type: ADME; details: 0.5 h
Summary of the method: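 Cells were pelleted at 5,000 g for 5 min, washed three times in PBS, smeared and imaged by confocal microscopy with 488 nm excitation.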

Lipopolysaccharide (LPS) = experiment: Binding affinity to Pseudomonas aeruginosa ATCC 27853 LPS by SPR spectroscopic analysis
Summary of the method: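 Biacore SPR. Peptides were amine-coupled to CM5 chips at 20 µg/mL in 10 mM acetate pH 6.0, giving about 1300 RU. LPS at 3.125–12.5 µg/mL in 20 mM Tris/100 mM NaCl pH 7.4 was flowed at 10 µL/min. Surfaces were regenerated with 50 mM NaOH plus 0.05% SDS. Three independent runs.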

[15] = Pseudomonas aeruginosa, 11411, 18 h
[16] = Pseudomonas aeruginosa, 11431, 18 h
[17] = Pseudomonas aeruginosa, 25349, 18 h
[18] = Pseudomonas aeruginosa, 26305, 18 h

Compound	MIC (Staphylococcus aureus; ATCC 29213, 18 h) [mg/L]	MIC (Pseudomonas aeruginosa [1]; ATCC 27853, 18 h) [mg/L]	MIC (Pseudomonas aeruginosa [2]; CICC 21630, 18 h) [mg/L]	MIC (Pseudomonas aeruginosa [3]) [mg/L]	MIC (Pseudomonas aeruginosa [4]; CICC 10419, 18 h) [mg/L]	MIC (Pseudomonas aeruginosa [5]; CICC 21625, 18 h) [mg/L]	MIC (Pseudomonas aeruginosa [6]; [15]) [mg/L]	MIC (Pseudomonas aeruginosa [7]; [16]) [mg/L]	MIC (Pseudomonas aeruginosa [8]) [mg/L]	MIC (Pseudomonas aeruginosa [9]; [17]) [mg/L]	MIC (Pseudomonas aeruginosa [10]; [18]) [mg/L]	CC10 (RAW264.7) [mg/L]	Activity (Pseudomonas aeruginosa [11])	MIC (Escherichia coli) [mg/L]	also measured
O=C(O)c1cn(C2CC2)c2cc(N3CCNCC3)c(F)cc2c1=O [CIPROFLOXACIN]	4 (≈ 12.1 µM)	4 (≈ 12.1 µM)	16 (≈ 48.3 µM)	16 (≈ 48.3 µM)											
H-LRRLRRRWRRRLRRL-NH2	16	16	16	32	32	16	32	16	32	8	32	256	Dose-dependent effect	16	Activity (Pseudomonas aeruginosa [12]): Dose-dependent effect; Activity (Pseudomonas aeruginosa [13]): 93%
H-LRRLRRRWLRRLRRR-NH2	64	32	32	256	256	64	128	64	128	32	64	> 256	Dose-dependent effect	> 128	Activity (Pseudomonas aeruginosa [12]): Dose-dependent effect; Activity (Pseudomonas aeruginosa [13]): 57%
H-WRRWRRRWRRRWRRW-NH2	16	4	16	256	256	256	256	8	256	32	32	128	Dose-dependent effect	32	
CC[C@H](C)[C@H](NC(=O)CN)C(=O)NCC(=O)N[C@@H](C)C(=O)N[C@H](C(=O)N[C@@H](CC(C)C)C(=O)N[C@@H](CCCCN)C(=O)N[C@H](C(=O)N[C@@H](CC(C)C)C(=O)N[C@H](C(=O)N[C@H](C(=O)NCC(=O)N[C@@H](CC(C)C)C(=O)N1CCC[C@H]1C(=O)N[C@@H](C)C(=O)N[C@@H](CC(C)C)C(=O)N[C@H](C(=O)N[C@@H](CO)C(=O)N[C@@H](Cc1c[nH]c2ccccc12)C(=O)N[C@H](C(=O)N[C@@H](CCCCN)C(=O)N[C@@H](CCCNC(=N)N)C(=O)N[C@@H](CCCCN)C(=O)N[C@@H](CCCNC(=N)N)C(=O)N[C@@H](CCC(N)=O)C(=O)N[C@@H](CCC(N)=O)C(N)=O)[C@@H](C)CC)[C@@H](C)CC)[C@@H](C)O)[C@@H](C)O)C(C)C)C(C)C [MELITTIN]												0.5 (≈ 0.176 µM)			Drug uptake (Pseudomonas aeruginosa [14]): Active; Activity (Lipopolysaccharide (LPS)): Dose-dependent effect
CC(C)(O/N=C(\C(=O)N[C@@H]1C(=O)N2C(C(=O)[O-])=C(C[n+]3ccccc3)CS[C@H]12)c1csc(N)n1)C(=O)O [CEFTAZIDIME]	16 (≈ 29.3 µM)	2 (≈ 3.66 µM)	8 (≈ 14.6 µM)	32 (≈ 58.5 µM)	32 (≈ 58.5 µM)	32 (≈ 58.5 µM)	32 (≈ 58.5 µM)	256 (≈ 468 µM)	256 (≈ 468 µM)	64 (≈ 117 µM)	128 (≈ 234 µM)	> 256		2 (≈ 3.66 µM)	
H-LRRLRRRLRRLRRRWRRRLRRLRRRLRRL-OH	16	8	4	16	4	8	8	8	8	8	16	128	Dose-dependent effect	8	
GENTAMICIN [listing 1 of 2 here]															MIC (Staphylococcus aureus): 1 mg/L; MIC (Pseudomonas aeruginosa [1]): 2 mg/L; MIC (Pseudomonas aeruginosa [4]): 16 mg/L; MIC (Pseudomonas aeruginosa [5]): 32 mg/L; MIC (Pseudomonas aeruginosa [2]): 8 mg/L; MIC (Pseudomonas aeruginosa [6]): 32 mg/L; MIC (Pseudomonas aeruginosa [7]): 8 mg/L; MIC (Pseudomonas aeruginosa [9]): 4 mg/L; MIC (Pseudomonas aeruginosa [10]): 2 mg/L
H-FRRFRRRWRRRFRRF-NH2	16	8	32	256	256	256	256	16	256	8	64	256	Dose-dependent effect	8	
H-ARRARRRWRRRARRA-NH2	64	128	256	256	256	256	256	256	256	32	256	> 256	Dose-dependent effect	64	
GENTAMICIN [listing 2 of 2 here]												> 256			
